Screening results: PubChem, several laboratories
Shown are actives, neighbours in structure and some others; about 1.7% of the full set was active somewhere.
T cell HTS: T cell immune modulation candidate. 330,000 compounds, 0.068% hits. 2C CD8+ T cell-vesicle binding, flow cytometry; stronger effect = lower value. response (vesicle binding), % at 7 µM;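 active = response, share of CD8 T cells binding vesicles, and their 90th percentile fluorescence all below set limits, cut at about 80% in these data, passing the limit was not always enough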;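 note: values below 100% mean blocked vesicle binding to the CD8+ T cells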
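Read-out – percent CD8+ FL2 mean versus row control · System – murine 2C transgenic CD8+ T lymphocytes · Times – 1.5 h cell–vesicle binding at 37 °C, then 20 min icy labelling · Control set – naked vesicles low, QL9 vesicles with vehicle high · Detection – cytometric PE anti-B7-1 and Alexa647 anti-CD8 signals after 1% paraformaldehyde fixation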
Vif inh: inhibitors of HIV Vif | HEK293T cells, Vif self-association by quenched fluorescence, imaging, 24 h | inhibition, % at 7.49 µM | 340,000 compounds, 0.35% hits | AID 602346; in the data active = inhibition above about 50%, passing the limit was not always enough; inconclusive = no clear call, values can overlap the other calls; inactive = below about 31%
Myeloid diff MLP: promotes myeloid progenitor differentiation; ER-HoxA9 myeloid progenitors, lysozyme-GFP differentiation, flow cytometry; AID 624256; 360,000 compounds, 1% hits; calls only at 10 µM;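 active = normalized GFP-positive differentiation at or above the plate's own cutoff, the solvent-only control mean plus 3 SD; inconclusive = no clear call, values can overlap the other calls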;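 note: cells exposed to compound for four days before flow analysis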
DSG3 Ab inh: inhibitors of pemphigus antibody binding to human desmoglein-3. 310,000 compounds, 0.48% hits. P32926. binding (percent of control), % at 10 µM. DSG3-coupled beads, scFv-anti-DSG3-GFP binding, flow cytometry; stronger effect = lower value;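 active = binding more than 3 SD below its plate's average and above zero; inconclusive = below that plate limit but binding exactly zero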
Myeloid diff CP1: myeloid differentiation induction. shares compounds with Myeloid diff MLP. ER-HoxA9 myeloid progenitors, GFP/Mac1 double-positive flow. calls only. 2,300 compounds, 2% hits;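 active = share of green or green-and-red cells above 9 and 9% in run 1 or 4 and 3% in run 2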
GFP autofluor: compound fluorescence in myeloid differentiation counter-screen | fluorescence response, % (test concentration not listed) | 2,300 compounds, 7.4% hits | shares compounds with Myeloid diff MLP | ER-HoxA9 myeloid progenitors, no estrogen, GFP autofluorescence flow cytometry; vehicle wells 0%, positive control 100% | AID 651707;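 active = over 5% cells positive for green fluorescent reporter, or over 2% positive for both it and APC stain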;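 note: range taken on the double positive population between DMSO and positive control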
* hit, by the source's call; i = inactive; ? = inconclusive; . = not tested or not shown; + = active, no number.

SMILES	T cell HTS	Vif inh	Myeloid diff MLP	DSG3 Ab inh	Myeloid diff CP1	GFP autofluor
COC(=O)c1ccc(NC(=O)c2cn(-c3ccccc3)nc2-c2ccncc2)cc1	547	-6	i	84	.	.
O=C(NC1(C(F)(F)F)NC(=O)N(Cc2ccco2)C1=O)c1cccnc1 (configuration not stated)	584	12	+	102	i	0
CC[n+]1c(/C=C/c2ccc(OC)c(OC)c2)ccc2ccccc21	177	7	+	177	i	2
CC(C)N1CCc2c(sc(NC(=O)c3nc4ccccc4s3)c2C(N)=O)C1	288	3	+	109	i	1
Cc1cc2c(cc1C)NC(=O)C(C)CN2 (configuration not stated)	.	-5	i	96	.	.
C[C@H](N)C(=O)N1CCC(C(=O)N[C@@H](Cc2ccccc2)C(=O)Nc2ccc(F)cc2)CC1	190	3	i	104	i	0
COCCNC(=O)c1cc2c(-c3ccc(Cl)cc3)nn(C)c2s1	286	-12	i	106	.	.
CC(C)(C)c1ccc(C(=O)NC(Cc2ccccc2)C(=O)O)cc1 (configuration not stated)	208	-1	i	103	i	0
CC(C)(C)OC(=O)N1CC2(CCCCC2)CC1Cc1ccc(C(F)(F)F)cc1 (configuration not stated)	.	2	i	93	i	0
N#Cc1c(-c2ccc(C(F)(F)F)cc2)cc(-c2ccccc2)[nH]c1=S	265	-5	+	95	i	0
Cn1c(=O)c2ccccc2n(Cc2ccccc2Cl)c1=O	296	-4	i	117	i	0
O=C(NCc1cccnc1)c1ccc(-c2cc(Cl)ccc2Cl)o1	249	-1	i	106	.	.
CCOC(=O)C1=C(CN2c3ccccc3CC2C)NC(=O)NC1c1ccccc1 (configuration not stated)	194	.	+	104	i	1
COc1ccc(C(=O)C[n+]2ccc(N(C)C)cc2)cc1	221	2	i	.	i	0
Cc1nnc(SCCn2c(N(C)Cc3ccccc3)nc3c2c(=O)[nH]c(=O)n3C)s1	522	62*	+	106	i	0
O=C(NCc1ccccc1Br)c1cccc2c1C(=O)c1ccc(-c3ccc(OC(F)(F)F)cc3)cc1S2(=O)=O	497	?	i	94	.	.
Cc1nn(C)c(C)c1NC(=O)CSc1nnc(C)n1-c1ccccc1	323	.	+	106	i	0
Cc1cnc(NC(=O)CSc2ccccc2)s1	384	.	+	107	i	0
COCOCCn1cc(CN2CCS(=O)(=O)N(Cc3ccc(-c4ccc(Cl)cc4)cc3)C(CC(C)C)C2=O)nn1 (configuration not stated)	.	0	+	113	i	0
O=[N+]([O-])c1cccc(-c2nc(-c3ccncc3)no2)c1	219	-13	+	108	i	2
Cc1cccc(NC(=S)NC(NC(=O)OCc2ccccc2)C(Cl)(Cl)Cl)c1 (configuration not stated)	i	3	i	99	i	0
CCOc1ccccc1C(C(=O)NCCOC)N(CCOC)C(=O)Cn1nnc2ccccc21 (configuration not stated)	168	-7	i	94	i	0
NC(=S)NN=C(c1ccc(Br)cc1)C1CC1	.	-3	i	119	.	.
COc1ccc(NC(=O)C2(C)Cc3c(-c4ccc(N(C)C)cc4)ccnc3O2)cc1 (configuration not stated)	.	.	i	.	.	.
COc1ccc(-n2nnnc2C(c2ccnc3ccccc23)N2CCN(C/C=C/c3ccccc3)CC2)cc1 (configuration not stated)	.	3	+	.	i	1
SMILES	T cell HTS	Vif inh	Myeloid diff MLP	DSG3 Ab inh	Myeloid diff CP1	GFP autofluor
Cc1ccc2ccc[n+](Cc3ccccc3)c2c1	196	-9	i	107	.	.
Cc1ccc(C(=O)N2CCC(Cc3ccccc3)CC2)cc1S(=O)(=O)N1CCOCC1	.	-17	i	102	.	.
CN1C(=O)C(C)(C)c2cc(S(=O)(=O)N3CCN(c4ccccc4)CC3)ccc21	978	1	i	101	.	.
Cc1cc2ncc(-c3ccc(Cl)cc3)c(N)n2n1	278	6	i	99	.	.
O=C(CCc1nc(-c2ccccc2F)no1)NC1CCN(Cc2ccccc2)CC1	319	-6	i	125	i	0
C[C@H](O)C#Cc1cnc2c(c1)C(=O)N([C@H](C)CO)C[C@@H](C)[C@H](CN(C)C(=O)Nc1ccc(C(F)(F)F)cc1)O2	.	10	i	105	i	0
